Reference: ChEMBL document CHEMBL1255376, “Comparative surveillance study of telavancin activity against recently collected gram-positive clinical isolates from across the United States” (2008)
≈ marks a conversion by molar mass, not a printed value.

Legend:
Type in all cases: functional
Staphylococcus aureus [1] = experiment: Antibacterial activity against vancomycin-, methicillin-resistant Staphylococcus aureus VRS1 by broth microdilution method
Method in brief: (§1)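 VISA and VRSA strains from the NARSA repository were tested separately from the surveillance isolates. MICs by CLSI broth microdilution in frozen trays with serial dilutions. Quality-control strains run in parallel. Susceptibility categories follow CLSI breakpoints, and methicillin resistance was assigned from the oxacillin MIC.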

Enterococcus faecium = experiment: Antibacterial activity against vancomycin-resistant and teichoplanin-susceptible Enterococcus faecium clinical isolate by broth microdilution method
Method in brief: (§2)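 MICs by CLSI broth microdilution in frozen trays pre-loaded with serial dilutions of each agent. Quality-control strains run in parallel: E. faecalis ATCC 29212 and ATCC 51299, S. aureus ATCC 29213, S. pneumoniae ATCC 49619. Comparator susceptibility categories follow CLSI breakpoints. Methicillin resistance in staphylococci assigned from the oxacillin MIC.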

Staphylococcus capitis [2] = experiment: Antibacterial activity against methicillin-resistant coagulase-negative Staphylococcus capitis clinical isolate by broth microdilution method; method in brief: as §2
Streptococcus equinus = experiment: Antibacterial activity against Streptococcus bovis clinical isolate by broth microdilution method
Method in brief: (§3)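 MIC by CLSI broth microdilution in frozen microtiter trays holding serial dilutions of each agent, prepared from standard laboratory powders. E. faecalis ATCC 29212 and ATCC 51299, S. aureus ATCC 29213 and S. pneumoniae ATCC 49619 run in parallel as quality-control strains. Comparator susceptibility interpreted with CLSI breakpoints.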

Staphylococcus hominis [3] = experiment: Antibacterial activity against methicillin-susceptible coagulase-negative Staphylococcus hominis clinical isolate by broth microdilution method; method in brief: as §2
Staphylococcus warneri [4] = experiment: Antibacterial activity against methicillin-susceptible coagulase-negative Staphylococcus warneri clinical isolate by broth microdilution method; method in brief: as §2
[5] = system: Staphylococcus epidermidis; experiment: Antibacterial activity against methicillin-resistant coagulase-negative Staphylococcus epidermidis clinical isolate by broth microdilution method; method in brief: as §2
Streptococcus pneumoniae [6] = experiment: Antibacterial activity against penicillin resistant Streptococcus pneumoniae clinical isolate by broth microdilution method; method in brief: as §2
Streptococcus pneumoniae [7] = experiment: Antibacterial activity against penicillin intermediate Streptococcus pneumoniae clinical isolate by broth microdilution method; method in brief: as §2
Staphylococcus [8] = experiment: Antibacterial activity against daptomycin-nonsusceptible coagulase-negative Staphylococcus isolate 1285835 by broth microdilution method; method in brief: as §3
Staphylococcus capitis [9] = experiment: Antibacterial activity against methicillin-susceptible coagulase-negative Staphylococcus capitis clinical isolate by broth microdilution method; method in brief: as §2
Staphylococcus aureus [10] = experiment: Antibacterial activity against vancomycin-, methicillin-resistant Staphylococcus aureus VRS3 by broth microdilution method; method in brief: as §1
Staphylococcus cohnii [11] = experiment: Antibacterial activity against methicillin-resistant coagulase-negative Staphylococcus cohnii clinical isolate by broth microdilution method; method in brief: as §2
Staphylococcus aureus [12] = experiment: Antibacterial activity against vancomycin-intermediate methicillin-resistant Staphylococcus aureus NRS17 by broth microdilution method; method in brief: as §1
Streptococcus agalactiae = experiment: Antibacterial activity against Streptococcus agalactiae clinical isolate by broth microdilution method; method in brief: as §3
Mammaliicoccus sciuri [13] = experiment: Antibacterial activity against methicillin-susceptible coagulase-negative Staphylococcus sciuri clinical isolate by broth microdilution method; method in brief: as §2
Mammaliicoccus sciuri [14] = experiment: Antibacterial activity against methicillin-resistant coagulase-negative Staphylococcus sciuri clinical isolate by broth microdilution method; method in brief: as §2
[15] = Antibacterial activity against Streptococcus sp. Group C clinical isolate by broth microdilution method; method in brief: as §3
Staphylococcus capitis [16] = experiment: Antibacterial activity against daptomycin-nonsusceptible Staphylococcus capitis isolate 1285355 by broth microdilution method; method in brief: as §3
Staphylococcus warneri [17] = experiment: Antibacterial activity against methicillin-resistant coagulase-negative Staphylococcus warneri clinical isolate by broth microdilution method; method in brief: as §2
Staphylococcus simulans [18] = experiment: Antibacterial activity against methicillin-resistant coagulase-negative Staphylococcus simulans clinical isolate by broth microdilution method; method in brief: as §2
Staphylococcus hominis [19] = experiment: Antibacterial activity against methicillin-resistant coagulase-negative Staphylococcus hominis clinical isolate by broth microdilution method; method in brief: as §2
Streptococcus sp. = experiment: Antibacterial activity against Streptococcus sp. clinical isolate by broth microdilution method
Method in brief: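 MIC by CLSI broth microdilution in frozen microtiter trays holding serial dilutions of each agent, prepared from standard laboratory powders. Comparator susceptibility interpreted with CLSI breakpoints.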

Staphylococcus cohnii [20] = experiment: Antibacterial activity against methicillin-susceptible coagulase-negative Staphylococcus cohnii clinical isolate by broth microdilution method; method in brief: as §2
Staphylococcus xylosus = experiment: Antibacterial activity against methicillin-resistant coagulase-negative Staphylococcus xylosus clinical isolate by broth microdilution method; method in brief: as §2
Staphylococcus simulans [21] = experiment: Antibacterial activity against methicillin-susceptible coagulase-negative Staphylococcus simulans clinical isolate by broth microdilution method; method in brief: as §2
Staphylococcus [22] = experiment: Antibacterial activity against methicillin-susceptible coagulase-negative unspeciated Staphylococcus clinical isolate by broth microdilution method; method in brief: as §2
Staphylococcus aureus [23] = experiment: Antibacterial activity against methicillin-resistant Staphylococcus aureus
[24] = Antibacterial activity against Streptococcus sp. Group G clinical isolate by broth microdilution method; method in brief: as §3
[25] = system: Staphylococcus haemolyticus; experiment: Antibacterial activity against methicillin-susceptible coagulase-negative Staphylococcus haemolyticus clinical isolate by broth microdilution method; method in brief: as §2
Enterococcus faecalis [26] = experiment: Antibacterial activity against vancomycin- and teichoplanin-nonsusceptible Enterococcus faecalis clinical isolate by broth microdilution method; method in brief: as §2
Streptococcus mitis = experiment: Antibacterial activity against Streptococcus mitis clinical isolate by broth microdilution method; method in brief: as §3
[27] = system: Streptococcus constellatus; experiment: Antibacterial activity against Streptococcus constellatus clinical isolate by broth microdilution method; method in brief: as §3
[28] = system: Staphylococcus haemolyticus; experiment: Antibacterial activity against methicillin-resistant coagulase-negative Staphylococcus haemolyticus clinical isolate by broth microdilution method; method in brief: as §2
Enterococcus faecalis [29] = experiment: Antibacterial activity against vancomycin-resistant and teichoplanin-susceptible Enterococcus faecalis clinical isolate by broth microdilution method; method in brief: as §2
Streptococcus sanguinis = experiment: Antibacterial activity against Streptococcus sanguinis clinical isolate by broth microdilution method; method in brief: as §3
Staphylococcus aureus [30] = experiment: Antibacterial activity against methicillin-susceptible Staphylococcus aureus clinical isolate by broth microdilution method; method in brief: as §2
Staphylococcus [31] = experiment: Antibacterial activity against methicillin-resistant coagulase-negative unspeciated Staphylococcus clinical isolate by broth microdilution method; method in brief: as §2
[32] = system: Staphylococcus epidermidis; experiment: Antibacterial activity against methicillin-susceptible coagulase-negative Staphylococcus epidermidis clinical isolate by broth microdilution method; method in brief: as §2

Work on `CCCCCCCCCCNCCN[C@@]1(C)C[C@H](O[C@H]2[C@H](Oc3c4cc5cc3Oc3ccc(cc3Cl)[C@@H](O)[C@@H](NC(=O)[C@@H](CC(C)C)NC)C(=O)N[C@@H](CC(N)=O)C(=O)N[C@H]5C(=O)N[C@H]3C(=O)N[C@H](C(=O)N[C@H](C(=O)O)c5cc(O)c(CNCP(=O)(O)O)c(O)c5-c5cc3ccc5O)[C@H](O)c3ccc(c(Cl)c3)O4)O[C@H](CO)[C@@H](O)[C@@H]2O)O[C@@H](C)[C@H]1O` [TELAVANCIN] yielded an MIC (Staphylococcus aureus [1]) of 4 mg/L (≈ 2.28 µM), an MIC50 (Enterococcus faecium) of 0.25 mg/L (≈ 0.142 µM) and an MIC90 (Enterococcus faecium) of 2 mg/L (≈ 1.14 µM). The MIC50 (Staphylococcus capitis [2]) was 0.25 mg/L (≈ 0.142 µM), the MIC90 (Staphylococcus capitis [2]) was 0.5 mg/L (≈ 0.285 µM) and the MIC50 (Streptococcus equinus) was 0.03 mg/L (≈ 0.0171 µM). The MIC90 (Streptococcus equinus) was 0.12 mg/L (≈ 0.0684 µM), the MIC50 (Staphylococcus hominis [3]) was 0.25 mg/L (≈ 0.142 µM) and the MIC90 (Staphylococcus hominis [3]) was 0.5 mg/L (≈ 0.285 µM). The MIC50 (Staphylococcus warneri [4]) was 0.25 mg/L (≈ 0.142 µM), the MIC90 (Staphylococcus warneri [4]) was 0.5 mg/L (≈ 0.285 µM) and the MIC50 [5] was 0.25 mg/L (≈ 0.142 µM). The MIC90 [5] was 0.5 mg/L (≈ 0.285 µM), the MIC50 (Streptococcus pneumoniae [6]) was 0.015 mg/L (≈ 0.00854 µM) and the MIC90 (Streptococcus pneumoniae [6]) was 0.015 mg/L (≈ 0.00854 µM). It also gave an MIC50 (Streptococcus pneumoniae [7]) of 0.015 mg/L (≈ 0.00854 µM), an MIC90 (Streptococcus pneumoniae [7]) of 0.015 mg/L (≈ 0.00854 µM) and an MIC (Staphylococcus [8]) of 0.5 mg/L (≈ 0.285 µM). For the same compound, the MIC50 (Staphylococcus capitis [9]) was 0.25 mg/L (≈ 0.142 µM), the MIC90 (Staphylococcus capitis [9]) was 0.5 mg/L (≈ 0.285 µM) and the MIC (Staphylococcus aureus [10]) was 4 mg/L (≈ 2.28 µM). It also gave an MIC50 (Staphylococcus cohnii [11]) of 0.25 mg/L (≈ 0.142 µM), an MIC90 (Staphylococcus cohnii [11]) of 0.5 mg/L (≈ 0.285 µM) and an MIC (Staphylococcus aureus [12]) of 1 mg/L (≈ 0.57 µM). For the same compound, the MIC50 (Streptococcus agalactiae) was 0.06 mg/L (≈ 0.0342 µM), the MIC90 (Streptococcus agalactiae) was 0.06 mg/L (≈ 0.0342 µM) and the MIC50 (Mammaliicoccus sciuri [13]) was 0.25 mg/L (≈ 0.142 µM). For the same compound, the MIC90 (Mammaliicoccus sciuri [13]) was 0.5 mg/L (≈ 0.285 µM), the MIC50 (Mammaliicoccus sciuri [14]) was 0.25 mg/L (≈ 0.142 µM) and the MIC90 (Mammaliicoccus sciuri [14]) was 0.5 mg/L (≈ 0.285 µM). The MIC [15] was 0.03 mg/L (≈ 0.0171 µM), the MIC50 [15] was 0.03 mg/L (≈ 0.0171 µM) and the MIC90 [15] was 0.06 mg/L (≈ 0.0342 µM). It also gave an MIC (Staphylococcus capitis [16]) of 1 mg/L (≈ 0.57 µM), an MIC50 (Staphylococcus warneri [17]) of 0.25 mg/L (≈ 0.142 µM) and an MIC90 (Staphylococcus warneri [17]) of 0.5 mg/L (≈ 0.285 µM). It also gave an MIC50 (Staphylococcus simulans [18]) of 0.25 mg/L (≈ 0.142 µM), an MIC90 (Staphylococcus simulans [18]) of 0.5 mg/L (≈ 0.285 µM) and an MIC50 (Staphylococcus hominis [19]) of 0.25 mg/L (≈ 0.142 µM). The MIC90 (Staphylococcus hominis [19]) was 0.5 mg/L (≈ 0.285 µM), the MIC50 (Streptococcus sp.) was 0.03 mg/L (≈ 0.0171 µM) and the MIC90 (Streptococcus sp.) was 0.12 mg/L (≈ 0.0684 µM). The MIC50 (Staphylococcus cohnii [20]) was 0.25 mg/L (≈ 0.142 µM), the MIC90 (Staphylococcus cohnii [20]) was 0.5 mg/L (≈ 0.285 µM) and the MIC50 (Staphylococcus xylosus) was 0.25 mg/L (≈ 0.142 µM). The MIC90 (Staphylococcus xylosus) was 0.5 mg/L (≈ 0.285 µM), the MIC50 (Staphylococcus simulans [21]) was 0.25 mg/L (≈ 0.142 µM) and the MIC90 (Staphylococcus simulans [21]) was 0.5 mg/L (≈ 0.285 µM). The MIC50 (Staphylococcus [22]) was 0.25 mg/L (≈ 0.142 µM), the MIC90 (Staphylococcus [22]) was 0.5 mg/L (≈ 0.285 µM) and the MIC50 (Staphylococcus aureus [23]) was 0.14 µM (≈ 0.246 µg/mL). It also gave an MIC [24] of 0.03 mg/L (≈ 0.0171 µM), an MIC50 [24] of 0.03 mg/L (≈ 0.0171 µM) and an MIC90 [24] of 0.06 mg/L (≈ 0.0342 µM). For the same compound, the MIC50 [25] was 0.25 mg/L (≈ 0.142 µM), the MIC90 [25] was 0.5 mg/L (≈ 0.285 µM) and the MIC50 (Enterococcus faecalis [26]) was 8 mg/L (≈ 4.56 µM). For the same compound, the MIC90 (Enterococcus faecalis [26]) was 16 mg/L (≈ 9.11 µM), the MIC50 (Streptococcus mitis) was 0.03 mg/L (≈ 0.0171 µM) and the MIC90 (Streptococcus mitis) was 0.12 mg/L (≈ 0.0684 µM). It also gave an MIC50 [27] of 0.03 mg/L (≈ 0.0171 µM), an MIC90 [27] of 0.12 mg/L (≈ 0.0684 µM) and an MIC50 [28] of 0.25 mg/L (≈ 0.142 µM). It also gave an MIC90 [28] of 0.5 mg/L (≈ 0.285 µM), an MIC (Enterococcus faecalis [29]) of 0.25 mg/L (≈ 0.142 µM) and an MIC50 (Streptococcus sanguinis) of 0.03 mg/L (≈ 0.0171 µM). The MIC90 (Streptococcus sanguinis) was 0.12 mg/L (≈ 0.0684 µM), the MIC50 (Staphylococcus aureus [30]) was 0.25 mg/L (≈ 0.142 µM) and the MIC90 (Staphylococcus aureus [30]) was 0.5 mg/L (≈ 0.285 µM). For the same compound, the MIC50 (Staphylococcus [31]) was 0.25 mg/L (≈ 0.142 µM), the MIC90 (Staphylococcus [31]) was 0.5 mg/L (≈ 0.285 µM) and the MIC50 [32] was 0.25 mg/L (≈ 0.142 µM). The MIC90 [32] was 0.5 mg/L (≈ 0.285 µM).
